From PubChem BioAssay
SIAE inh: inhibitors of human sialic acid acetylesterase SIAE; inhibition, % at 9.66 µM; AID 1053197; Q9HAT2; 0.69% of 370,000 active; SIAE FP-Rh probe binding, fluorescence polarization;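 active = inhibition above a cutoff: mean of compounds within the control limits plus 3 SD of those, cut at about 17% in these data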
PRMT1 FP inh: PRMT1 (human) inhibition, primary screen. recombinant PRMT1, activity-based probe fluorescence polarization. inhibition, % at 2.79 µM. 1.3% of 370,000 active. AID 652257;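 active = inhibition above about 21% made by adding two undisclosed values, limit read from the data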
TCR CD3 inh: human TCR-CD3 binding inhibition. TAMRA-labeled TCR probe fluorescence, biochemical. inhibition, % at 9.4 µM. 0.37% of 360,000 active. AID 651800; in the data active = inhibition above about 19%;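 note: recombinant mutant TCR 2C K166C tagged with TAMRA read by polarization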
HTRA1 inh: blocks human HTRA1 serine peptidase; 0.5% of 340,000 active; inhibition, % at 5.96 µM; recombinant HTRA1, FP-rhodamine activity-based probe, fluorescence polarization; Q92743; in the data active = inhibition above about 36%
Target sequence (Q92743 whole entry, looked up): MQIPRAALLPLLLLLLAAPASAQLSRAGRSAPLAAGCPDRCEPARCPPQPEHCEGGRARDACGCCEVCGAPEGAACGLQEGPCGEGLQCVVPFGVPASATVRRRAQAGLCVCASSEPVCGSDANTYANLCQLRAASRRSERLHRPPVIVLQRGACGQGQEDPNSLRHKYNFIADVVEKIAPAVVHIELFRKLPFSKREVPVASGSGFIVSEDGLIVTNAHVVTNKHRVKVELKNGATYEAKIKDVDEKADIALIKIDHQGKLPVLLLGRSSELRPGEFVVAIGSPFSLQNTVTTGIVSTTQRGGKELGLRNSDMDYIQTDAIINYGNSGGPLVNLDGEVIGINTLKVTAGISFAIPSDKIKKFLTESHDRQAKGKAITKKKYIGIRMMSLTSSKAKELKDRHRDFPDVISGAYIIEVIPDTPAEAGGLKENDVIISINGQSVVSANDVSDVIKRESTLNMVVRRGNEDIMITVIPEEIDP
ABHD4 inh: inhibitors of mouse ABHD4 | Q8VD66 | purified mABHD4, FP-Rh probe fluorescence polarization | inhibition, % at 8.92 µM | 0.54% of 370,000 active;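 active = inhibition exceeding the mean over every tested compound plus 3 SD, cut at about 30% in these data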
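System: mouse ABHD4 enzyme, wild type / Medium: HEPES pH 7.0, NaCl, Pluronic buffer / Reagent: FP-Rh activity-based fluorescent probe / Control set: S159A mutant high control, sample median low control / Detection: fluorescence polarization with parallel and perpendicular emission, 525/598 nm / Schedule: 45 min + 60 min at 25 °C / Compound dosing: 8.92 µM, single dose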
PRMT1 confirm: PRMT1 (human) inhibition, FP confirmation | shares compounds with PRMT1 FP inh | recombinant His-PRMT1, activity-based probe fluorescence polarization | inhibition, % at 2.79 µM | 42% of 3,300 active;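 active = mean inhibition across replicates above the hit cutoff derived for the earlier primary screen, cut at about 22% in these data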
Numbers stand for hits. Only some compounds are listed: those with a hit (about 2.5% of all), similar ones and a draw of the others.

Results for NNc1nc(C(F)(F)F)nc2ccccc12 ?
SIAE inh: inactive; PRMT1 FP inh: inactive; TCR CD3 inh: inactive; HTRA1 inh: inactive; ABHD4 inh: inactive

What do the screens show for `O=C(CN1C(=O)/C(=C/c2ccco2)SC1=S)Nc1ccc(C(=O)O)c(O)c1`?
SIAE inh: inactive; PRMT1 FP inh: 52; TCR CD3 inh: inactive; HTRA1 inh: inactive; ABHD4 inh: inactive; PRMT1 confirm: 35

Results for N#C/C(=C/c1cc(Cl)c(O)c(Cl)c1)C(=O)N1CCCCC1 ?
SIAE inh: inactive; PRMT1 FP inh: inactive; TCR CD3 inh: inactive; HTRA1 inh: inactive; ABHD4 inh: inactive

How did O=C(CSC1=NCCS1)Nc1nc2c(s1)CCCC2 do in these assays?
SIAE inh: inactive; PRMT1 FP inh: 26.3; TCR CD3 inh: inactive; HTRA1 inh: inactive; ABHD4 inh: inactive; PRMT1 confirm: 32.1

Results for O=C(CN1C(=O)/C(=C/c2ccco2)SC1=S)Nc1ccc(O)c(C(=O)O)c1 ?
SIAE inh: inactive; PRMT1 FP inh: 50; TCR CD3 inh: inactive; HTRA1 inh: inactive; ABHD4 inh: inactive; PRMT1 confirm: 31

What do the screens show for `Cc1cc(C)c[n+](-c2[nH]c(=O)sc2/C=N/NC([S-])=Nc2ccccc2)c1`?
SIAE inh: inactive; PRMT1 FP inh: 48.2; TCR CD3 inh: inactive; HTRA1 inh: inactive; ABHD4 inh: inactive; PRMT1 confirm: 31.0

How did Cc1ccc(NC2=C(Cl)C(=O)c3ccccc3C2=O)cc1 do in these assays?
SIAE inh: inactive; PRMT1 FP inh: inactive; TCR CD3 inh: inactive; HTRA1 inh: inactive; ABHD4 inh: inactive

Results for COc1cccc(NC(=S)NC(=O)/C=C/c2ccco2)c1 ?
SIAE inh: inactive; PRMT1 FP inh: inactive; TCR CD3 inh: inactive; HTRA1 inh: inactive; ABHD4 inh: inactive

How did O=C(Nc1ccc(C(=O)O)cc1)/C(=C\c1ccco1)NC(=O)c1ccc(Br)o1 do in these assays?
SIAE inh: inactive; PRMT1 FP inh: 25; TCR CD3 inh: inactive; HTRA1 inh: inactive; ABHD4 inh: inactive; PRMT1 confirm: inactive

What do the screens show for `CCCCN=Cc1sc2ccc(OCC)cc2c1O`?
SIAE inh: inactive; PRMT1 FP inh: 30.2; TCR CD3 inh: inactive; HTRA1 inh: inactive; ABHD4 inh: inactive; PRMT1 confirm: 31.6

How did CC(=O)Nc1c(O)nc(SCC(=O)Nc2cccc(C)c2)[nH]c1=O do in these assays?
SIAE inh: inactive; PRMT1 FP inh: 54; TCR CD3 inh: inactive; HTRA1 inh: inactive; ABHD4 inh: inactive; PRMT1 confirm: inactive

How did Cc1ccc(-c2cc(C(=O)N(C)CC(=O)Nc3ccccc3Br)c3ccccc3n2)o1 do in these assays?
SIAE inh: inactive; PRMT1 FP inh: 30.4; TCR CD3 inh: inactive; HTRA1 inh: inactive; ABHD4 inh: inactive; PRMT1 confirm: 39.4

How did CCOC(=O)N1CCN(C(=O)C[C@@H]2C(=O)N(CCc3ccc(Cl)cc3)/C3=C/CCCCC[C@@]32C(=O)OCC)CC1 do in these assays?
SIAE inh: inactive; PRMT1 FP inh: inactive; ABHD4 inh: inactive

What do the screens show for `CCCNC(=O)Cn1sc2nc(C)cc(C)c2c1=O`?
SIAE inh: inactive; PRMT1 FP inh: 93.3; TCR CD3 inh: inactive; HTRA1 inh: inactive; ABHD4 inh: inactive; PRMT1 confirm: 94.3

What do the screens show for `CC(=O)Oc1ccc(N2C(=O)C3C4C=CC(O4)C3C2=O)cc1` (centres undefined)?
SIAE inh: inactive; PRMT1 FP inh: 95; TCR CD3 inh: inactive; HTRA1 inh: inactive; ABHD4 inh: inactive; PRMT1 confirm: 27

Results for COc1cccc(-c2ccc(CC[C@H]3O[C@H]4CC[C@@H](CO)O[C@H]4C[C@H]3NC(=O)c3cnccn3)cc2)c1 ?
SIAE inh: inactive; PRMT1 FP inh: inactive; ABHD4 inh: inactive

How did Cc1ccc(-c2csc(Nc3ccc(S(N)(=O)=O)cc3)n2)o1 do in these assays?
SIAE inh: inactive; PRMT1 FP inh: 72; TCR CD3 inh: inactive; HTRA1 inh: inactive; ABHD4 inh: inactive; PRMT1 confirm: 40

What do the screens show for `O=C(Nc1ccc(F)c(F)c1)c1ccc(-n2cncn2)c([N+](=O)[O-])c1`?
SIAE inh: inactive; PRMT1 FP inh: inactive; TCR CD3 inh: inactive; HTRA1 inh: inactive; ABHD4 inh: inactive

How did CC1CCOC(c2coc3ccccc3c2=O)O1 (centres undefined) do in these assays?
SIAE inh: inactive; PRMT1 FP inh: inactive; TCR CD3 inh: inactive; HTRA1 inh: inactive; ABHD4 inh: inactive

Results for CCc1ccc(OCC(=O)Nc2nnc(-c3ccco3)s2)cc1 ?
SIAE inh: inactive; PRMT1 FP inh: 33.9; TCR CD3 inh: inactive; HTRA1 inh: inactive; ABHD4 inh: inactive; PRMT1 confirm: inactive

What do the screens show for `COc1ccc(C(=O)Nc2ccccc2C(=O)NCCN2CCOCC2)cc1OC`?
SIAE inh: inactive; PRMT1 FP inh: 25.5; TCR CD3 inh: inactive; HTRA1 inh: inactive; ABHD4 inh: inactive; PRMT1 confirm: inactive

Results for CCc1nnn2c1Cn1c3ccccc3c(=O)n1[C@@H](C(C)C)C2 ?
SIAE inh: inactive; PRMT1 FP inh: inactive; ABHD4 inh: inactive

How did Cc1noc(NS(=O)(=O)c2ccc(NC(=O)CSc3nc4ccccc4s3)cc2)c1C do in these assays?
SIAE inh: inactive; PRMT1 FP inh: 40; TCR CD3 inh: inactive; HTRA1 inh: inactive; ABHD4 inh: inactive; PRMT1 confirm: 37

What do the screens show for `O=[n+]1c2c(n([O-])c3ccccc31)CCCC2`?
SIAE inh: inactive; PRMT1 FP inh: 76; TCR CD3 inh: inactive; HTRA1 inh: inactive; ABHD4 inh: inactive; PRMT1 confirm: inactive

Results for CCOC(=O)C1=C(CSc2nc3c(cc2C#N)CCC3)OC(N)=C(C#N)C1c1ccccc1 (centres undefined) ?
SIAE inh: inactive; PRMT1 FP inh: 46; TCR CD3 inh: inactive; HTRA1 inh: inactive; ABHD4 inh: inactive; PRMT1 confirm: inactive

How did Clc1ccc(-c2nc3nc4ccccc4nc3n2Cc2ccco2)cc1 do in these assays?
SIAE inh: inactive; PRMT1 FP inh: 27; TCR CD3 inh: inactive; HTRA1 inh: inactive; ABHD4 inh: inactive; PRMT1 confirm: inactive

What do the screens show for `C=CCOC(=O)C1=C(C)NC(SCC(=O)N(CC)CC)=C(C#N)C1c1ccccc1` (centres undefined)?
SIAE inh: inactive; PRMT1 FP inh: inactive; TCR CD3 inh: inactive; HTRA1 inh: inactive; ABHD4 inh: inactive

What do the screens show for `O=C(O)c1cc(-c2ccc(/C=C3\NC(=O)N(c4ccc(Cl)cc4)C3=O)o2)ccc1Cl`?
SIAE inh: inactive; PRMT1 FP inh: 27; TCR CD3 inh: inactive; HTRA1 inh: inactive; ABHD4 inh: inactive; PRMT1 confirm: 22

What do the screens show for `CCC1CCC(NC2CCCCNC2=O)CC1` (centres undefined)?
SIAE inh: inactive; PRMT1 FP inh: inactive; TCR CD3 inh: inactive; HTRA1 inh: inactive; ABHD4 inh: inactive

How did Cc1[nH]c2ccccc2c1/C=N/NC(N)=S do in these assays?
SIAE inh: inactive; PRMT1 FP inh: inactive; TCR CD3 inh: inactive; HTRA1 inh: inactive; ABHD4 inh: inactive
